The test system of data set [1] is U-937. Nature of the data set: Induction of DNA damage in p53 null human U937 cells at 2 uM after 20 hrs by SYBR gold staining based alkaline comet assay. The data set is classed as functional, cell-based. The gist of the method:
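U937 cells treated 20 h with SAHA and PL alone or combined (16 h for hybrids). Alkaline single-cell gel electrophoresis, SYBR Gold staining, microscopy. Median % DNA in tail from 4 replicate gels ± s.e.m.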

For data set [2], the system named is MOLM-13. Nature of the data set: Induction of cell death in human MOLM13 cells harboring wild type p53/FLT3-ITD mutant after 24 hrs by annexin V-FITC/PI staining based flow cytometry. The class given is functional. A digest of the protocol:
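MOLM-13 (p53 wt, FLT3-ITD) kept in RPMI 1640 with 20% FBS, 2 mM L-glutamine, penicillin/streptomycin, 37 °C, 5% CO2. Treated 24 h; vehicle DMSO < 0.1% v/v. Annexin V-FITC/PI flow cytometry, % Annexin V+ cells. Three independent experiments in triplicate; one representative shown. EC50 is the concentration giving 50% Annexin V+ cells relative to vehicle.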

The test system of data set [3] is U-937. Nature of the data set: Induction of DNA damage in p53 null human U937 cells assessed as decrease in Rad51 expression level by measuring ratio of Rad51 to beta-actin level at 2 uM after 24 hrs by Western blot analysis relative to control. The class given is functional. A digest of the protocol: (§1)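 U937 cells treated 24 h, alone or PL+SAHA. Whole-cell lysates (protease/phosphatase inhibitors) immunoblotted for γH2AX, CHK1, RAD51, Bim and XIAP. Band densitometry normalised to β-actin, then expressed as fold change relative to the untreated control.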

In data set [4] the test system is U-937. Nature of the data set: Induction of apoptosis in p53 null human U937 cells assessed as decrease in XIAP expression level by measuring ratio of XIAP to beta-actin level at 2 uM after 24 hrs by Western blot analysis relative to control. The class given is functional. A digest of the protocol: as §1
Data set [5] relates to U-937. In words: Antiproliferative activity against p53 null human U937 cells after 72 hrs by MTT assay. The class given is functional, cell-based. As to conditions: U-937, 72 h.
For data set [6], the system named is CMK. In words: Antiproliferative activity against human CMK cells after 72 hrs by MTT assay. The data set is classed as functional, cell-based.
The nature of data set [7]: Antiproliferative activity against human CMY cells after 72 hrs by MTT assay. The class given is functional, cell-based.
The test system of data set [8] is U-937. In words: Induction of apoptosis in p53 null human U937 cells at 0.5 uM after 24 hrs by annexin V-FITC/PI staining based flow cytometry. The data set is classed as functional. A digest of the protocol:
(§2)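 Cells treated 24 h, single agents or SAHA+PL at 1:1 (each drug at the stated concentration). Annexin V-FITC/PI kit staining, then flow cytometry, reported as % Annexin V+ cells. Three independent experiments in triplicate, with data from one representative experiment. DMSO <0.1% vehicle control.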
(Flow cytometry measures light scatter and fluorescence of single cells or particles in a stream.)

The nature of data set [9]: Antiproliferative activity against human CMS cells after 72 hrs by MTT assay. The data set is classed as functional, cell-based. The gist of the method: (§3)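 AML cell lines grown in RPMI 1640 with 10% FBS (20% for MOLM-13), 2 mM L-glutamine and penicillin/streptomycin at 37 °C, 5% CO2. Ara-C-resistant HL-60 and CMK sublines came from stepwise cytarabine selection and were kept in 600 nM or 300 nM cytarabine respectively. Cells were treated 72 h. MTT 0.05 mg/mL, 3 h at 37 °C, DMSO solubilization, absorbance at 570 nm. IC50 given ± SEM.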
In general terms: Tetrazolium dyes change colour on reduction, which living cells bring about.

The test system of data set [10] is CMK. Nature of the data set: Antiproliferative activity against Ara-C resistant human CMK cells after 72 hrs by MTT assay. The class given is functional, cell-based.
The subject of data set [11] is U-937. In words: Induction of DNA damage in p53 null human U937 cells assessed as increase in gammaH2AX expression level by measuring ratio of gammaH2AX to beta-actin level at 2 uM after 24 hrs by Western blot analysis relative to control. The data set is classed as functional. A digest of the protocol: as §1
In general terms: Immunoblotting shows a protein as a band on a membrane.

The test system of data set [12] is U-937. In words: Induction of DNA damage in p53 null human U937 cells assessed as decrease in CHK1 expression level by measuring ratio of CHK1 to beta-actin level at 2 uM after 24 hrs by Western blot analysis relative to control. The data set is classed as functional. A digest of the protocol:
as §1

Data set [13] relates to U-937. Nature of the data set: Induction of apoptosis in p53 null human U937 cells at 2 uM preincubated with NAC for 3 hrs followed by compound addition measured after 24 hrs by annexin V-FITC/PI staining based flow cytometry. The class given is functional, cell-based. The gist of the method:
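U937 cells preincubated 3 h with 3 mM NAC or vehicle and washed with PBS to remove excess NAC. Then drug alone or with SAHA for 24 h. Apoptosis scored as % Annexin V+ by Annexin V-FITC/PI flow cytometry; vehicle DMSO < 0.1% v/v.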

The subject of data set [14] is HL-60. Nature of the data set: Antiproliferative activity against Ara-C resistant human HL60 cells after 72 hrs by MTT assay. The class given is functional, cell-based. As to conditions: HL-60, 72 h.
Data set [15] relates to U-937. In words: Induction of apoptosis in p53 null human U937 cells assessed as caspase 3 cleavage after 24 hrs by Western blot analysis. The data set is classed as functional, cell-based. A digest of the protocol: (§4)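 U937 cells exposed for 24 h. Lysates with protease/phosphatase inhibitors were separated by SDS-PAGE, transferred to PVDF and probed for PARP and cleaved caspase-3, with β-actin as loading control.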

Data set [16] can be described thus: Stability of the compound in human U937 cell lysate at 50 uM incubated for 1.5 hrs in presence of GSH by HPLC analysis. Conditions: u-937, 1.5 h. The class given is ADME, cell-based.
For data set [17], the system named is U-937. In words: Induction of apoptosis in p53 null human U937 cells assessed as PARP-1 cleavage after 24 hrs by Western blot analysis. The data set is classed as functional, cell-based. The gist of the method:
as §4

Data set [18] concerns MOLM-13. In words: Antiproliferative activity against human MOLM13 cells harboring wild type p53/FLT3-ITD mutant after 72 hrs by MTT assay. The class given is functional, cell-based. Conditions: MOLM-13, 72 h.
Data set [19] concerns MOLM-13. In words: Induction of apoptosis in human MOLM13 cells harboring wild type p53/FLT3-ITD mutant at 1 uM after 24 hrs by annexin V-FITC/PI staining based flow cytometry. The data set is classed as functional. A digest of the protocol: as §2
A further data set is filed under the species Homo sapiens. Conditions: at 1 µM.
In data set [20] the test system is U-937. Nature of the data set: Induction of apoptosis in p53 null human U937 cells assessed as increase in Bim EL expression level by measuring ratio of Bim EL to beta-actin level at 2 uM after 24 hrs by Western blot analysis relative to control. The data set is classed as functional. A digest of the protocol: as §1
Data set [21] concerns HL-60. In words: Antiproliferative activity against human HL60 cells after 72 hrs by MTT assay. Conditions: HL-60, 72 h. The class given is functional, cell-based.
For data set [22], the system named is OCI-AML-3. Nature of the data set: Antiproliferative activity against human OCI-AML3 cells after 72 hrs by MTT assay. The class given is functional, cell-based. As to conditions: OCI-AML-3, 72 h.
The next data set relates to MCF-10A. Nature of the data set: Cytotoxicity against human MCF10A cells assessed as decrease in cell viability at 0.5 to 5 uM after 24 hrs by MTT assay. The class given is cell-based. A digest of the protocol:
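MCF-10A (DMEM/F12, 5% horse serum, hydrocortisone, cholera toxin, insulin, EGF) and U937 (RPMI 1640, 10% FBS) were exposed to 0.5–5 μM, alone or PL+SAHA 1:1, for 24 h. MTT 0.05 mg/mL, 3 h at 37 °C, DMSO solubilization, A570. Viability given as mean ± SD of four to six independent experiments. DMSO <0.1% vehicle control.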

The test system of another data set is MV4-11. Nature of the data set: Antiproliferative activity against human MV4-11 cells after 72 hrs by MTT assay. The data set is classed as functional, cell-based. As to conditions: MV4-11, 72 h.
Data set [23] deals with U-937. In words: Induction of apoptosis in p53 null human U937 cells assessed as PARP-1 cleavage at 2 uM after 24 hrs in presence of SAHA by Western blot analysis. The data set is classed as functional, cell-based. The gist of the method: as §4
Data set [24] deals with OCI-AML-3. Nature of the data set: Antiproliferative activity against human OCI-AML3 cells after 72 hrs in presence of SAHA by MTT assay. The data set is classed as functional, cell-based. As to conditions: OCI-AML-3, 72 h. A digest of the protocol:
as §3

The structures appear in SMILES notation. The source made the active and inactive calls. No cut-off for these calls is given here.

The values that follow come from ChEMBL document CHEMBL4000155, “Synthesis and Antileukemic Activities of Piperlongumine and HDAC Inhibitor Hybrids against Acute Myeloid Leukemia Cells” (J Med Chem, 2016).

Regarding `COc1cc(/C=C/C(=O)N2CCC=CC2=O)cc(OC)c1OCCCCCCC(=O)NO`, the result in the data set on U-937 [1] was Active. Also, the Activity entry was “Dose-dependent effect” in the data set on MOLM-13 [2]; “Dose-dependent effect” in the data set on U-937 [15]; “Dose-dependent effect” with U-937 [17]; 24.6% in the data set with MOLM-13 [19]; “Non-Toxic” with MCF-10A. Moreover, the Ratio in the data set with U-937 [3] was determined as 0.9; in the data set on U-937 [4] it was 0.6; in the data set on U-937 [11], 4.5; in the data set with U-937 [12], 0.7; in the data set with U-937 [20], 1.8. Moreover, the IC50 (usually the concentration at which inhibition is half-maximal) with U-937 [5] stood at 498 nM; with CMK [6], 256 nM; in data set [7], 185 nM; in [9], 385 nM; in the data set on CMK [10], 215 nM; in the data set on HL-60 [14], 692 nM. For the same molecule, the IC50 came to 454 nM in the data set with MOLM-13 [18], 357 nM in the data set with HL-60 [21], 615 nM in the data set on OCI-AML-3 [22] and 230 nM in the data set on MV4-11. For the same molecule, the outcome in the data set with U-937 [8] and in the data set on U-937 [13] was inactive. Moreover, the Stability entry in data set [16] is “Unstable”. In addition, in the data set filed under Homo sapiens, the inhibition entry was “Active”.

For `COc1cc(/C=C/C(=O)N2CCC=CC2=O)cc(OC)c1OC` [PIPLARTINE], the result in the data set with U-937 [1] and in the data set on U-937 [13] was inactive. Further, the Ratio with U-937 [4], in the data set with U-937 [11], with U-937 [12] and with U-937 [20] was 1 throughout. Moreover, the IC50 was determined as 2170 nM in the data set on U-937 [5]; 2820 nM with CMK [6]; 1620 nM in data set [7]; 3100 nM in [9]; 1910 nM in the data set with CMK [10]; 1110 nM with OCI-AML-3 [24]. For the same molecule, the IC50 worked out at 2250 nM in the data set on HL-60 [14]; 1840 nM with MOLM-13 [18]; 1780 nM in the data set on HL-60 [21]; 1870 nM with OCI-AML-3 [22]; 1440 nM in the data set with MV4-11. For the same molecule, in the data set on U-937 [23], the outcome was Active. In addition, the inhibition entry in the data set listed under Homo sapiens was “inactive”. Besides, in the data set on MCF-10A, the Activity result was “Non-Toxic”.
